Laboratory results taken from ChEMBL document CHEMBL1773044, “Potent, selective, and orally bioavailable inhibitors of mammalian target of rapamycin (mTOR) kinase based on a quaternary substituted dihydrofuropyrimidine” (J Med Chem, 2011).

Legend:
[1] = Plasma protein binding in human; format: ADME, cell-free; conditions: read-out: PPB (converted)
[2] = Half life in mouse at 1 mg/kg, iv; format: ADME, organism-based; design: dose 1 mg/kg, route intravenous; conditions: in vivo
Summary of the method: (§1)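 Mouse PK: iv dose 1 mg/kg given as a solution in 80% PEG/10% EtOH; po dose 5 mg/kg given as a suspension in MCT (0.5% methylcellulose/0.2% Tween 80).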

MCF7 = assay: Antiproliferative activity against human MCF7 cells expressing neo/Her2 after 3 days by CellTiter-Glo luminescent cell viability assay; conditions: MCF7, 72 h
[3] = Volume of distribution at steady state in mouse at 1 mg/kg, iv; format: ADME, organism-based; design: dose 1 mg/kg, route intravenous; conditions: in vivo, read-out: Vdss; summary of the method: as §1
[4] = Plasma protein binding in rat; format: ADME, cell-free; conditions: read-out: PPB (converted)
[5] = Plasma protein binding in mouse; format: ADME, cell-free; conditions: read-out: PPB (converted)
Mus musculus [6] = assay: (§2) AUC in mouse at 5 mg/kg, po; format: ADME, organism-based, Plasma; design: dose 5 mg/kg, route oral; conditions: in vivo; summary of the method: as §1
PC-3 = assay: Antiproliferative activity against human PC3 cells after 3 days by CellTiter-Glo luminescent cell viability assay; conditions: PC-3, 72 h
Mus musculus [7] = assay: (§3) Oral bioavailability in mouse at 5 mg/kg; format: ADME, organism-based; conditions: in vivo; summary of the method: as §1
Mus musculus [8] = assay: In vivo inhibition of mTORC2 in NCR nude mouse xenografted with human NCI-PC3 cells assessed as reduction in phosphorylated Akt level at 25 to 100 mg/kg, po administered as single dose relative to control; values are per cent of control; conditions: dose mg/kg 25-100
Mus musculus [9] = assay: In vivo inhibition of mTORC1 in NCR nude mouse xenografted with human NCI-PC3 cells assessed as reduction in phosphorylated S6RP level at 25 to 100 mg/kg, po administered as single dose relative to control; values are per cent of control; conditions: dose mg/kg 25-100
[10] = Clearance in mouse at 1 mg/kg, iv; format: ADME, organism-based; design: dose 1 mg/kg, route intravenous; conditions: in vivo; summary of the method: as §1
[11] = as §2; format: ADME, organism-based, Plasma; design: dose 5 mg/kg, route oral; conditions: plasma; summary of the method: as §1
[12] = as §3; format: ADME, organism-based; conditions: in vivo; summary of the method: as §1
[13] = molecular target: Serine/threonine-protein kinase mTOR (Homo sapiens, UniProt P42345); assay: Inhibition of human recombinant mTOR expressed in insect cells using 4E-BP1 substrate after 30 mins by fluorescence resonance energy transfer assay
[14] = Selectivity ratio of Ki for human recombinant mTOR (1360-2549) over Ki for PI3Kalpha

| Compound | fraction unbound [1] | half-life [2] [min] | IC50 (MCF7) [nM] | Vd [3] [L/kg] | fraction unbound [4] | fraction unbound [5] | IC50 (PC-3) [nM] | other results |
| --- | --- | --- | --- | --- | --- | --- | --- | --- |
| CCNC(=O)Nc1ccc(-c2nc(N3CCOCC3)c3c(n2)C(C)(C)OC3=O)cc1 | 0.02 | 12.6 | 310 | 0.57 | 0.05 | 0.02 | 120 | AUC (Mus musculus [6]): 1.5 µM·h; bioavailability (Mus musculus [7]): 23% |
| CCNC(=O)Nc1ccc(-c2nc(N3CCOC[C@@H]3C)c3c(n2)[C@@](C)(CCC#N)OC3)cc1 | – | – | 100 | – | – | – | 41 | – |
| CCNC(=O)Nc1ccc(-c2nc(N3CCOC[C@@H]3C)c3c(n2)C(C)(C)OC3=O)cc1 | – | – | 220 | – | – | – | 60 | – |
| CCNC(=O)Nc1ccc(-c2nc(N3CCOC[C@@H]3C)c3c(n2)[C@@](C)(CCO)OC3)cc1 | 0.14 | 20.4 | 510 | 2.4 | 0.21 | 0.06 | 118 | AUC (Mus musculus [6]): 0.43 µM·h; F (Mus musculus [7]): 65% |
| CCNC(=O)Nc1ccc(-c2nc(N3C[C@H]4CC[C@@H](C3)O4)c3c(n2)[C@@](C)(CCO)OC3)cc1 | – | – | 160 | – | – | – | 66 | – |
| CCNC(=O)Nc1ccc(-c2nc(N3CCOCC3)c3c(n2)[C@@](C)(CCO)OC3)cc1 | – | – | 490 | – | – | – | 210 | – |
| CCNC(=O)Nc1ccc(-c2nc(N3CCOC[C@@H]3C)c3c(n2)[C@@](C)(CC(C)(C)O)OC3)cc1 | 0.34 | 78 | 29 | 2.7 | 0.12 | 0.15 | 130 | AUC (Mus musculus [6]): 0.65 µM·h; F (Mus musculus [7]): 73% |
| CCNC(=O)Nc1ccc(-c2nc(N3CCOCC3)c3c(n2)[C@](C)(CO)OC3)cc1 | – | – | 280 | – | – | – | 220 | – |
| CCNC(=O)Nc1ccc(-c2nc(N3CCOC[C@@H]3C)c3c(n2)[C@](C)(CCOC)OC3)cc1 | – | – | 130 | – | – | – | 62 | – |
| CCNC(=O)Nc1ccc(-c2nc(N3C[C@H]4CC[C@@H](C3)O4)c3c(n2)[C@](C)(CCO)OC3)cc1 | 0.27 | 46.2 | 22 | 2 | 0.26 | 0.11 | 17 | AUC (Mus musculus [6]): 0.78 µM·h; F (Mus musculus [7]): 50% |
| CCNC(=O)Nc1ccc(-c2nc(N3CCOC[C@@H]3C)c3c(n2)[C@@](C)(CCOC)OC3)cc1 | – | – | 1200 | – | – | – | 284 | – |
| C[C@H]1COCCN1c1nc(-c2ccc(NC(=O)Nc3cnn(C)c3)cc2)nc2c1COC2(C)C | – | – | 160 | – | – | – | 52 | – |
| CCNC(=O)Nc1ccc(-c2nc(N3CCOC[C@@H]3C)c3c(n2)[C@](C)(CCO)OC3)cc1 | 0.13 | 19.8 | 15 | 1.5 | – | 0.06 | 15 | level, % of control (Mus musculus [8]): 15%; AUC (Mus musculus [6]): 0.59 µM·h; level, % of control (Mus musculus [9]): 15%; F (Mus musculus [7]): 110% |
| CCNC(=O)Nc1ccc(-c2nc(N3CCOC[C@@H]3C)c3c(n2)[C@](C)(CO)OC3)cc1 | – | – | 192 | – | – | – | 95 | – |
| CCNC(=O)Nc1ccc(-c2nc(N3CCOCC3)c3c(n2)[C@](C)(CCO)OC3)cc1 | 0.22 | 42.6 | 48 | 1.5 | 0.24 | 0.17 | 16 | AUC (Mus musculus [6]): 0.96 µM·h; F (Mus musculus [7]): 56% |
| CCNC(=O)Nc1ccc(-c2nc(N3CCOC[C@@H]3C)c3c(n2)[C@@](C)(CC2CC2)OC3)cc1 | – | – | 95 | – | – | – | 31 | – |

| Compound | fraction unbound [1] | half-life [2] [min] | IC50 (MCF7) [nM] | Vd [3] [L/kg] | fraction unbound [4] | fraction unbound [5] | IC50 (PC-3) [nM] | other results |
| --- | --- | --- | --- | --- | --- | --- | --- | --- |
| CCNC(=O)Nc1ccc(-c2nc(N3CCOC[C@@H]3C)c3c(n2)C(C)(C)OC3)cc1 | 0.14 | 24 | 52 | 1.4 | 0.08 | 0.05 | 78 | level, % of control (Mus musculus [8]): 15%; clearance [10]: 46 mL/min/kg; AUC [11]: 6.1 µM·h; level, % of control (Mus musculus [9]): 15%; bioavailability [12]: 140% |
| C[C@H]1COCCN1c1nc(-c2ccc(Nc3cccc(=O)[nH]3)cc2)nc2c1COC2(C)C | 0.02 | 132 | 120 | 1.9 | 0.04 | 0.03 | 120 | clearance [10]: 44 mL/min/kg; AUC [11]: 0.31 µM·h; bioavailability [12]: 7% |
| CCNC(=O)Nc1ccc(-c2nc(N3CCOC[C@@H]3C)c3c(n2)[C@@](C)(CO)OC3)cc1 | – | – | 530 | – | – | – | 450 | – |
| CCNC(=O)Nc1ccc(-c2nc(N3CCOC[C@@H]3C)c3c(n2)[C@](C)(CCN(C)C)OC3)cc1 | 0.41 | 34.2 | 1100 | 2.6 | 0.33 | 0.22 | 220 | clearance [10]: 76 mL/min/kg; AUC [11]: 0.14 µM·h; bioavailability [12]: 6% |
| C[C@H]1COCCN1c1nc(-c2ccc(NC(=O)NC[C@@H](O)CO)cc2)nc2c1COC2(C)C | – | – | 1900 | – | – | – | 330 | – |
| CCNC(=O)Nc1ccc(-c2nc(N3CCOC[C@@H]3C)c3c(n2)[C@](C)(CC(C)(C)O)OC3)cc1 | 0.18 | 66 | 75 | 1.3 | 0.22 | 0.09 | 18 | AUC (Mus musculus [6]): 0.63 µM·h; F (Mus musculus [7]): 53% |
| CCNC(=O)Nc1ccc(-c2nc(N3CCOC[C@@H]3C)c3c(n2)[C@](C)(CC2CC2)OC3)cc1 | – | – | 340 | – | – | – | 100 | – |
| CCNC(=O)Nc1ccc(-c2nc(N3CCOCC3)c3c(n2)[C@@](C)(CO)OC3)cc1 | – | – | 1700 | – | – | – | 960 | – |
| CCNC(=O)Nc1ccc(-c2nc(N3CCOCC3)c3sc(C(C)(C)O)cc3n2)cc1 | – | – | – | – | – | – | – | Ki [13]: 3 nM; Ratio Ki [14]: 20 |
| C[C@H]1COCCN1c1nc(-c2ccc(NC(=O)NC3COC3)cc2)nc2c1COC2(C)C | – | – | 480 | – | – | – | 160 | – |
| C[C@H]1COCCN1c1nc(-c2ccc(NC(=O)NCCC#N)cc2)nc2c1COC2(C)C | – | – | 260 | – | – | – | 120 | – |
| C[C@H]1COCCN1c1nc(-c2ccc(NC(=O)NCCO)cc2)nc2c1COC2(C)C | 0.28 | 25.2 | 66 | 1.5 | 0.3 | 0.19 | 46 | clearance [10]: 53 mL/min/kg; AUC [11]: 0.81 µM·h; bioavailability [12]: 22% |
| CCNC(=O)Nc1ccc(-c2nc(N3CCOCC3)c3c(n2)[C@](C)(CC(C)(C)O)OC3)cc1 | 0.23 | 16.2 | 27 | 1 | 0.21 | 0.14 | 28 | AUC (Mus musculus [6]): 0.66 µM·h; F (Mus musculus [7]): 55% |
| CCNC(=O)Nc1ccc(-c2nc(N3CCOC[C@@H]3C)c3c(n2)[C@](C)(CCC#N)OC3)cc1 | – | – | 193 | – | – | – | 74 | – |
| CCNC(=O)Nc1ccc(-c2nc(N3CCOCC3)c3c(n2)[C@@](C)(CC(C)(C)O)OC3)cc1 | – | – | 170 | – | – | – | 140 | – |
